According to ChEMBL document CHEMBL3102739, “Synthesis and antiproliferative activity of conformationally restricted 1,2,3-triazole analogues of combretastatins in the sea urchin embryo model and against human cancer cell lines” (Bioorg Med Chem, 2014):

Legend:
[1] = Growth inhibition of human NCI60 cells at 10 uM after 48 hrs by SRB assay; format: functional; details: NCI60, 48 h, values are per cent of control
[2] = test system: Paracentrotus lividus; assay: Antimitotic activity against sea urchin embryo model assessed as cleavage alteration of fertilized egg compound treated at 8 to 20 mins post-fertilization and 45 to 55 mins prior to first mitotic cycle completion measured 2.5 to 5.5 hrs post-fertilization; format: functional
How it was run: (§1)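 Fertilized eggs are exposed 8–20 min after fertilization to 2-fold decreasing concentrations. Stocks are 10 mM in DMSO, then diluted 10-fold in 95% EtOH; final DMSO is at most 0.05% and EtOH at most 1%. Embryos are kept as a monolayer, up to 2000 embryos/mL, in filtered seawater at room temperature. The value is the threshold concentration giving cleavage alteration, embryo death before hatching or full mitotic arrest. Duplicates were run.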

[3] = test system: Paracentrotus lividus; assay: Antimitotic activity against sea urchin embryo model assessed as cleavage arrest of fertilized egg compound treated at 8 to 20 mins post-fertilization and 45 to 55 mins prior to first mitotic cycle completion measured 2.5 to 5.5 hrs post-fertilization; format: functional; how it was run: as §1
[4] = test system: Paracentrotus lividus; assay: Antimitotic activity against sea urchin embryo free-swimming blastula model assessed as embryo spinning compound treated at 8 to 10 hrs post-fertilization measured after 0.25 to 20 hrs; format: functional, Blastula stage

| Structure (SMILES) | growth, % of control at 10 µM [1] [%] | EC [2] [µM] | EC [3] [µM] | EC [4] [µM] |
| --- | --- | --- | --- | --- |
| COc1ccc(-n2nnc(C(=O)O)c2-c2cc(OC)c(OC)c(OC)c2)cc1 | 104 | >4 | >4 | >4 |
| COc1ccc(-n2nnc(N)c2-c2cc(OC)c(OC)c(OC)c2)cc1 | 90.1 | 4 | >4 | >4 |
| COc1ccc(/C=C\c2cc(OC)c3c(c2)OCO3)cc1O [Combretastatin A-2] |  | 0.002 | 0.01 | 0.05 |
| CCOC(=O)c1nnn(-c2cccc(Cl)c2)c1-c1ccccc1 |  | >4 | >4 | >4 |
| Nc1nnn(-c2cccc(Cl)c2)c1-c1ccccc1 |  | >4 | >4 | >4 |
| COc1cccc(-c2c(C#N)nnn2-c2cccc(Cl)c2)c1 | 92 | >4 | >4 | >4 |
| COc1ccc(-c2c(C(=O)O)nnn2-c2cc(OC)c(OC)c(OC)c2)cc1 | 99.4 | >4 | >4 | >4 |
| COc1cc(-c2c(C#N)nnn2-c2cc(OC)c(OC)c(OC)c2)cc(OC)c1OC | 98.8 | >4 | >4 | >4 |
| COc1cc(-c2c(C#N)nnn2-c2cccc(Cl)c2)cc(OC)c1OC | 92.6 | 0.5 | 2 | >5 |
| O=C(O)c1nnn(-c2cccc(Cl)c2)c1-c1ccccc1 |  | >4 | >4 | >4 |
| Clc1cccc(-n2nncc2-c2ccccc2)c1 |  | >4 | >4 | >4 |
| COc1ccc(-c2c(C#N)nnn2-c2ccc(OC)cc2)cc1 | 96.7 | 4 | >4 | >4 |
| COc1ccc(-n2nnc(C#N)c2-c2cc(OC)c(OC)c(OC)c2)cc1 |  | 1 | >4 | >4 |
| COC(=O)c1nnn(-c2cc(OC)c(OC)c(OC)c2)c1-c1ccc(OC)cc1 |  | >4 | >4 | >4 |
| COc1ccc(-c2c(N)nnn2-c2cc(OC)c(OC)c(OC)c2)cc1 |  | 0.1 | >4 | >5 |
| COc1ccc(-n2nnc(C#N)c2-c2cccc(OC)c2)cc1 |  | 0.2 | 1 | 5 |
| COc1ccc(-c2c(C(N)=O)nnn2-c2cc(OC)c(OC)c(OC)c2)cc1 | 101 | >4 | >4 | >4 |
| COc1cc(-c2c(C(N)=O)nnn2-c2cc(OC)c(OC)c(OC)c2)cc(OC)c1OC | 102 | >4 | >4 | >4 |
| COc1ccc(-c2cnnn2-c2cc(OC)c3c(c2OC)OCO3)cc1 |  | 1 | >4 | >4 |
| COc1ccc(-c2c(C#N)nnn2-c2cc(OC)c(OC)c(OC)c2)cc1 |  | >4 | >4 | >4 |
